Source: PubChem BioAssay
TRPN1 ag: zebrafish TRPN1 (NompC) channel agonism | activation, % at 3 µM | 0.18% of 220,000 active | AID 1424 | HEK293 zebrafish TRPN1-YFP, Fluo-8 calcium fluorescence; 100% = response to 87 µM carbachol;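 active = activation above its plate's cutoff, the mean activation of test wells on that plate plus 3 SD, cut at about 19% in these data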;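 also: 0% = DMSO alone and 100% = 87 µM carbachol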
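System: zebrafish TRPN1-YFP in HEK293 cells / Dosing: 3 µM single point / Timing: dye loading 1 h at 37 °C, then 30 min room temperature / Signal: Fluo-8 calcium fluorescence, excitation 470-495 nm, emission 515-575 nm / Read-out basis: percent activation from peak over basal fluorescence ratio, control-normalized / Control set: high carbachol 87 µM, low DMSO alone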
V1R ag counter: counter-screen for oxytocin receptor agonists: human V1a receptor agonists; P37288; CHO-V1R cells, Fluo-8 calcium fluorescence, agonist mode; 0% DMSO, 100% 3 nM vasopressin; activation, % at 3 µM; 0.25% of 320,000 active;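 active = activation above the mean activation of all tested compounds plus 3 SD, per screening run, cut at about 20% in these data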;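 also: signal is peak over basal fluorescence ratio across a 100 second FLIPR read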
OXTR ag: agonists of human oxytocin receptor; P30559; CHO-OTR cells, Fluo-8 calcium fluorescence; normalized: DMSO 0%, oxytocin 100%; activation, % at 3 µM; 0.32% of 320,000 active; AID 2435;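 active = activation above the mean of all tested compounds plus 3 SD, cutoff set per screening run, cut at about 20% in these data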;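 also: peak over basal fluorescence ratio from a 100 s FLIPR kinetic read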
OXTR potentiate: human OXTR potentiation; CHO-OTR cells, Fluo-8 calcium fluorescence, potentiator mode; 0% = oxytocin EC15, 100% = EC100; 0.061% of 320,000 active; activation, % at 3 µM; P30559;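 active = activation above that plate's cutoff, the mean activation of tested compounds plus 3 SD, cut at about 6.6% in these data, passing the limit was not always enough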;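 also: 100% uses oxytocin at 75 nM as the full agonist control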
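Material: human OTR in CHO cells. Compound: 3.0 µM, one dose. Timing: compound 6 min at room temperature before oxytocin, 100 s read. Evaluation: % activation of max/min ratio relative to oxytocin controls. Replication: single well per compound, singlicate. Signal: Fluo-8 calcium dye fluorescence.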
TRPML3 agonist: agonists of human TRPML3 channel. Q8TDD5. HEK293 TRPML3-YFP, Fluo-8 calcium fluorescence; 100% = the carbachol control signal. activation, % at 3 µM. 0.29% of 220,000 active;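 active = activation above its plate's cutoff, the mean activation of the plate's test wells plus 3 SD, cut at about 12% in these data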;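 also: 0% = DMSO only wells and 100% = carbachol wells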
Target sequence (Q8TDD5 whole entry, looked up): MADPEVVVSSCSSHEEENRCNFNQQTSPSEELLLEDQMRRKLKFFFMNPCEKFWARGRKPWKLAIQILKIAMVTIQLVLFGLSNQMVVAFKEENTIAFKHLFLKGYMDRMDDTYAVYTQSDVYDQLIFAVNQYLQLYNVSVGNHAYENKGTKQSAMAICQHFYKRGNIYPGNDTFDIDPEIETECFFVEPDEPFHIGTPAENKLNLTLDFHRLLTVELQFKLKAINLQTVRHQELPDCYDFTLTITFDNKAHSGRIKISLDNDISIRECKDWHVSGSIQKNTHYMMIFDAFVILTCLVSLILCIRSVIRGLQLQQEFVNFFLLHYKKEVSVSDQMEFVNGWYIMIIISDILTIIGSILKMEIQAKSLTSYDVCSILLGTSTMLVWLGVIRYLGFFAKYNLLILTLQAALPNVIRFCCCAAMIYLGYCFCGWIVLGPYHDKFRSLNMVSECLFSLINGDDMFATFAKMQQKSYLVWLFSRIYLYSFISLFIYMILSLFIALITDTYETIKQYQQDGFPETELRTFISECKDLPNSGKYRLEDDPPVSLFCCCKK
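Test system – HEK293 line with stable expression of human TRPML3-YFP channel · Control set – carbachol 87 µM final as high control (100%), DMSO as low control (0%) · Signal – Fluo-8 calcium dye fluorescence, ex 470-495, em 515-575 nm · Incubation – 1-h 37 °C dye load, 5-s basal, 120-s post-compound reads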
OXTR pot cf: confirmation of human oxytocin receptor potentiators; shares compounds with OXTR potentiate; activation, % at 3 µM; CHO-OTR cells, Fluo-8 calcium fluorescence, potentiation; scaled from low-dose to maximal oxytocin; AID 434985; 180 tested, under 10 active;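 active = mean percent activation over triplicates above a cutoff set from solvent-only control plates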;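 also: compounds tested in the presence of an EC15 dose of oxytocin; 0% = EC15 oxytocin with DMSO and 100% = EC100 oxytocin with DMSO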
An asterisk follows results filed as active; . = no result shown. Only some compounds are listed: those with a hit (about 0.55% of all), similar ones and a draw of the others.

SMILES	TRPN1 ag	V1R ag counter	OXTR ag	OXTR potentiate	TRPML3 agonist	OXTR pot cf
COCCNC(=O)/C(C#N)=C/c1ccc(N2CCOCC2)o1	5	10	6	-6	2	.
Cc1ccc(NC(=O)c2nnn(-c3cccc(C(F)(F)F)c3)c2N)cc1	0	1	1	-7	1	.
COc1cccc2c1C(=O)c1c(O)c3c(c(O)c1C2=O)C[C@@](O)(C(C)=O)C[C@@H]3O[C@H]1C[C@H](N)[C@H](O)[C@H](C)O1	13	.	.	.	8	.
O=c1c(O)c(-c2ccc(O)c(O)c2)oc2cc(O)cc(O)c12	.	1	1	21*	.	7.2*
COc1cc(C(=O)O/N=C2/C=C(C)C(=O)C=C2C)cc(OC)c1OC	0	-1	1	-8	0	.
O=C1c2nccnc2C(=O)N1c1ccc(F)cc1	1	1	1	10*	1	-1
Cc1ccsc1/C=C/C1=Cc2c(sc(NC(=O)CSc3n[nH]c(N)n3)c2C#N)C(C)(C)C1	0	5	46*	-8	1	.
COc1ccccc1C1CC(=O)NC(C)=C1C(=O)OCC(C)C (centres undefined)	-2	-2	-2	-6	-1	.
Cc1ccc(-n2ncc3c(N4CCC(C(N)=O)CC4)ncnc32)c(C)c1	-1	-1	0	13*	0	-2
Cn1c(=O)c2c(nc(NCCCO)n2Cc2cccc(Br)c2)n(C)c1=O	0	0	1	11*	0	-6
COc1cc(/C=N/NC(=S)NCCN2CCOCC2)ccc1O	-1	0	0	12*	0	-11
Fc1ccc(CNc2nc(-c3cccnc3)nc3ccccc23)cc1	.	3	2	-9	.	.
Cc1sc(NC(=O)CS(=O)(=O)c2ccccc2)c(C(N)=O)c1C	.	0	-1	8.1*	.	-8
CS(=O)(=O)Nc1cccc2[nH]ncc12	2	2	0	-15	1	.
COc1ccc(CNCc2ccco2)cc1OCc1ccccc1	0	1	3	2	1	.
COC1CCCCC1Nc1cccc(SC)c1 (centres undefined)	-1	-1	-1	12*	0	-3
COc1cc(C2C(C#N)=C(N)Oc3cc(N)ccc32)cc(OC)c1OC (centres undefined)	0	0	1	-3	1	.
COc1ccc(CNC(=O)[C@H](C)NC(=O)C2CC(=O)N(c3ccc4c(c3)OCO4)C2)cc1 (some centres undefined)	.	0	0	14*	.	-1
CN1CCN(C2Cc3ccccc3Sc3ccc(Cl)cc32)CC1 (centres undefined)	.	4	9	-4	.	.
CC(=O)NNC(=S)NC(=O)c1ccc(C)cc1	0	1	-1	-5	0	.
COc1ccc(NC(=O)COc2coc(CN3CCc4ccccc43)cc2=O)cc1	.	0	0	1	.	.
COCCNC(=O)CN(Cc1ccc(OC)cc1)C(=O)CCC(=O)Nc1nccs1	.	2	1	-5	.	.
CCOC(=O)c1c(C)nc2c(c1-c1cc(OC)c(OC)c(OC)c1)C(=O)c1ccccc1-2	-2	-1	-2	11*	0	-8
CCCCNC(=S)NC(=O)c1ccc([N+](=O)[O-])cc1	-3	-1	-3	-9	0	.
Cc1ccc(S(=O)(=O)N(C)c2ccc3ccccc3c2)cc1	-1	-1	-3	-7	0	.
SMILES	TRPN1 ag	V1R ag counter	OXTR ag	OXTR potentiate	TRPML3 agonist	OXTR pot cf
C[C@H](CO)N1C[C@H](C)[C@@H](CN(C)C(=O)Nc2ccc(C(F)(F)F)cc2)Oc2c(cccc2N(C)C)C1=O	.	0	0	12*	.	0
Cc1ccc(S(=O)(=O)Nc2cccc(C(=O)NC3CCN(Cc4ccccc4)CC3)c2)cc1F	.	2	2	-18	.	.
COc1ccc(-c2cc(=O)oc3c(C)c(OCc4nn[nH]n4)ccc23)cc1	0	0	1	1	0	.
O=S(=O)(c1ccc(Cl)nc1)N1CCCc2ccccc21	-1	-1	-2	8.3*	0	1
C[C@H](CO)N1C[C@H](C)[C@@H](CN(C)S(=O)(=O)c2cccs2)Oc2ccc(NC(=O)Nc3ccccc3)cc2C1=O	.	3	3	15*	.	-7
N#Cc1cn(-c2ccccc2)nc1-c1ccco1	-1	-2	-2	13*	0	-3
COc1ccccc1OCCNC(=O)c1cc(=O)[nH]c2ccccc12	2	0	0	9.1*	1	-2
CCCCn1c(N)c(N(CC)C(=O)c2ccc(-c3ccc(Cl)cc3)o2)c(=O)[nH]c1=O	.	0	0	12*	.	-11
O=C(CN1C(=O)C2CC=CCC2C1=O)OCc1cc(=O)n2cc(Br)ccc2n1 (centres undefined)	0	2	1	-7	0	.
C#CCOCCOCCOCCNc1nc(N2CCOCC2)nc(N2CCN(C(=O)CCCCCCCCCCNC(=O)[C@@H]([C@H](C)CC)n3cc(CCCCCN)nn3)CC2)n1	.	0	0	1	.	.
Cc1ccc(C)c(CN2CCC(CNC(=O)Nc3ccc(C)c(C)c3)CC2)c1	.	3	3	-20	.	.
CC1CCN(S(=O)(=O)c2cnc[nH]2)CC1	.	1	0	8.5*	.	-9
O=C(O)c1cccc(CN2C(=O)CSC2=O)c1	0	0	0	-7	1	.
Cc1coc2c(C)c3oc(=O)c(CCC(=O)NCCCN4CCCC4=O)c(C)c3cc12	.	-1	0	12*	.	-4
O=C1NCC(c2ccccc2)C1C(=O)N/N=C\c1ccc(-c2ccc(Cl)c(Cl)c2)o1 (centres undefined)	-1	1	0	-5	-1	.
C=CCn1c(SCC(=O)NCC2CCCO2)nc2c([nH]c3ccccc32)c1=O (centres undefined)	.	1	-1	-5	.	.
COc1cc(SC)ccc1C(=O)NCCCOC(C)C	-1	0	0	11*	0	-7
O=C(O)c1ccc2c(c1)C(=O)N(Cc1ccc3c(c1)OCO3)C2=O	1	0	0	11*	0	-5
COc1ccc(-c2nnc(Nc3ccc(OC)c(C(=O)N4CCCCC4)c3)c3ccccc23)cc1	-3	2	0	13*	-1	1
Fc1ccc2c(-c3cccc(C(F)(F)F)c3)c(-c3ccccc3)ncc2c1	.	1	0	9.4*	.	-8
CNC(=O)c1c(NC(=O)CS(=O)(=O)c2ccccc2)sc(C)c1C	.	-1	0	-7	.	.
O=C(Nc1ncc(S(=O)(=O)c2ccc([N+](=O)[O-])cc2)s1)c1ccc2ccccc2c1	0	1	1	-13	1	.
